# Screening results from PubChem BioAssay.
# Compounds with a hit are over-represented: about 2.4% of the library has one in this group of screens.
# EWS-Fli inh: EWS/Fli-driven NR0B1 reporter inhibitors, primary screen, A673 cells, NR0B1 luciferase, luminescence, MLPCN library. viability-normalised. inhibition, % at 12.6 µM. actives 0.67% (n = 350,000);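 active = mean inhibition of at least 50% after viability correction, with every replicate also passing that limit; inconclusive = mean reaches 50% but only one of two replicates passes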;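 also: firefly luciferase signal divided by Alamar Blue viability fluorescence both relative to DMSO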
# E-sel inducer: E-selectin induction in HUVECs, primary screen, imaging, HUVEC, immunofluorescence imaging, single point; actives 0.37% (n = 260,000); P16581; activation, % at 7.58 µM; normalized: neutral wells 0, TNF-alpha wells 100;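 active = mean E-selectin-positive cell signal at least 10% of the positive control, reached in at least 60% of replicates, without over 20% cell loss; inconclusive = no rule given, readout overlaps actives, possibly toxicity-flagged; inactive = the rest, including those meeting only one limit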
# Target sequence (P16581 whole entry, looked up): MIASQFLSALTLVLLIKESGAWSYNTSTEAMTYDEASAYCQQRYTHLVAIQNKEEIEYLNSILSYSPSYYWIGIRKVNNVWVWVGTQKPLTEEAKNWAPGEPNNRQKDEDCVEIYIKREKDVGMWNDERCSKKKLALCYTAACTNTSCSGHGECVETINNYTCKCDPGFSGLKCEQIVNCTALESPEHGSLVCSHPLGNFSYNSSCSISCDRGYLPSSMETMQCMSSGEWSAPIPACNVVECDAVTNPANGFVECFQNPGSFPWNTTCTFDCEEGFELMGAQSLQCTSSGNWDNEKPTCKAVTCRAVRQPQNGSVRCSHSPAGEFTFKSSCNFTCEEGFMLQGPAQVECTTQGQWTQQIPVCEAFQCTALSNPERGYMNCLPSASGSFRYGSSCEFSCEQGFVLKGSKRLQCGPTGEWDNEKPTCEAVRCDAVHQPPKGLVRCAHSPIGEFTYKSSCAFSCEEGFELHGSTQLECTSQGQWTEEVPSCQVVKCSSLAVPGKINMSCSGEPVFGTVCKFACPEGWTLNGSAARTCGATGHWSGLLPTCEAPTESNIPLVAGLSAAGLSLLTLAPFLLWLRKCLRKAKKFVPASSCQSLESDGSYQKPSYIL
#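 material = human umbilical vein endothelial cells (HUVEC), E-selectin induction | quantity = 3,000 cells/well | medium = EGM-2 growth medium on 0.1% gelatin-coated wells | technique = immunofluorescence imaging | read-out basis = % PE-positive cells | control set = TNF-alpha positive control, DMSO neutral control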
# rRNA inh HTS: reduced GFP signal of wild-type E. coli, primary screen, bacterial rRNA inhibitor project, GFP/RFP fluorescence, OD600, single point. E. coli WT GFP vs humanized-ribosome RFP mutants, 24 h; stronger effect = lower value; DMSO median 0, no signal -100. GFP signal change (wild-type ribosome), % (no concentration beside the values). actives 1.6% (n = 350,000);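 active = significant combined selectivity score with lowered wild-type GFP, culture density cut under 30%, mutant RFP and density less affected; inactive = any of these conditions unmet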
# LGR2 antag: inhibitors of bursicon-induced LGR2 CRE-luciferase signal, primary screen, cell-based, HEK293, CRE-luciferase reporter, bursicon stimulation; Drosophila bursicon receptor LGR2 (rickets); bursicon-stimulated, 4 h; inhibition, % at 9.99 µM; actives 0.35% (n = 380,000); AID 720647, 2013;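 active = drop in luminescence signal, shown as inhibition above about 50% in the replicate tests, limit read from the data, passing the limit was not always enough; inconclusive = probably only some replicates passing the limit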;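 also: agonist challenge used bursicon conditioned medium at about half maximal strength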
# * marks the source's active call; other numbers are inactive results; ? = inconclusive; · = not tested or not shown; ! = not active in a repeat.
SMILES,EWS-Fli inh,E-sel inducer,rRNA inh HTS,LGR2 antag
COC(CN(C)C(=O)c1ccc(CS(=O)(=O)c2ccccc2C)o1)OC,1,49*,6,-2
CN(C)CCCN(C(=O)c1cc2cc([N+](=O)[O-])ccc2s1)c1nc2cc3c(cc2s1)OCCO3,52*,3,0,-20
COc1ccc2c3c(n(C)c2c1)[C@H](CO)N(C(=O)Nc1ccc(F)cc1)CC31CN(S(=O)(=O)c2cccc(C)c2)C1,-3,0,0,21
CC1CCCN(c2ncnc3c2cnn3-c2ccc(Cl)cc2)C1 (stereo not given),86*,0,6,97*
CC(=O)c1ccc(N2CCc3ccccc3C2)c([N+](=O)[O-])c1,-17,70*,-40,-21
Cc1ccc(-n2nnc(-c3nccs3)n2)cc1,82*,1,-10,-12
Cc1cc(C(=O)N/N=C/c2ccc(-c3cccc(Cl)c3)o2)n[nH]1,2,0,-23*,5
O=c1oc(-c2ccccc2NS(=O)(=O)c2ccccc2)nc2ccccc12,·,·,·,7
Cc1nc(S(=O)(=O)N[C@H]2CCN(Cc3ccc(OCCO)cc3)C2)cn1C,-54,·,·,·
O=C(/C=C/c1ccccc1)c1ccc(NC2=NCCCS2)cc1,-48,1,-26*,-17
CC1(C)C2CCC(C2)C1(C)N=C1OC(CCl)CS1 (stereo not given),5,·,-22*,-16
N=c1n(CC(=O)c2ccc(Br)s2)c2ccccc2n1Cc1ccccc1,60*,·,-56,32
O=C(C[C@H]1CC[C@H]2[C@@H](COC[C@@H](O)CN2C(=O)Nc2cc(Cl)cc(Cl)c2)O1)N1CCOCC1,-6,0,-27*,-1
N#Cc1cnn(-c2ccc([N+](=O)[O-])cc2[N+](=O)[O-])c1N,0,0,-7.5*,-6
CCOC(=O)c1c(NC(=O)c2ccccc2N(C)S(=O)(=O)c2ccccc2)sc2c1CCCC2,?,5,1,·
Cc1ccccc1-c1ccc([C@H]2[C@H]3CN(C(=O)c4ccc(F)cc4)CC(=O)N3[C@H]2CO)cc1,12,-1,5,7
Cc1ccc2nc(NC(=O)CSc3ncnc4c3oc3ccccc34)sc2c1,-1,82*,5,6
COc1ccc(NC(=O)Nc2cc(C)ccn2)cc1,24,·,-9,22
CC1(C)CC(=O)C(C=Nc2ccc(N)cc2)=C(O)C1,11,0,10,-16
Cc1ccc(CN=c2c([N+](=O)[O-])nn(-c3cccc(Cl)c3)n2O)cc1,4,5,-24*,-22
CC(=O)N(C1=C(Cl)C(=O)c2ccccc2C1=O)C1CCCCC1,55*,36*,-20,8
CO[C@@H]1CN(C)C(=O)c2cc(NC(=O)c3ccccc3)ccc2OC[C@@H](C)N(CC2CC2)C[C@H]1C,-1,0,-3,5
C[C@@H]1CN([C@H](C)CO)C(=O)c2cccc(NS(=O)(=O)c3cn(C)cn3)c2O[C@H]1CN(C)Cc1ccncc1,-3,2,5,-8
O=C(CCc1nc2ccccc2s1)OCC(=O)c1ccc[nH]1,0,0,-27*,-14
CC(=O)Nc1cccc(-c2ccnc3c2CC(C(=O)NCc2cccc(Cl)c2)O3)c1 (stereo not given),63*,·,-4,3
SMILES,EWS-Fli inh,E-sel inducer,rRNA inh HTS,LGR2 antag
Cc1c[n+]([O-])ccc1Oc1ccc([N+](=O)[O-])cc1,-7,0,10,-29
COC(=O)C1=CN(Cc2ccc(F)cc2)C=C(C(=O)OC)C1c1cc(OC)c(OC)c(OC)c1,6,0,-24*,10
CO[C@H]1CN(C)C(=O)c2cc(NC(=O)NC3CCCC3)ccc2OC[C@@H](C)NC[C@H]1C,·,·,0,·
COc1ccccc1/C=C/C(=O)NC(=S)N(C)C1CCCCC1,-1,·,-24*,-1
O=C(O)CSc1nc2ccccc2n1Cc1ccccc1,-7,0,-7,7
O=C(/C=C/c1cccc(F)c1)c1ccc(N2CCOCC2)cc1,-27,0,-8,-63
CCNC(=O)C[C@H]1CC[C@H]2[C@H](COc3ccc(NC(=O)Nc4ccccc4Cl)cc3C(=O)N2C)O1,-1,0,-1,0
CSc1ccc(N=Nc2c(C)[nH]n(C)c2=O)cc1,-41,·,-24*,-63
COc1ccc(S(=O)(=O)N(C)C[C@@H]2Oc3cc(C4=CCCC4)ccc3S(=O)(=O)N([C@H](C)CO)C[C@@H]2C)cc1,12,0,0,-13
Cc1ccc(S(=O)(=O)N2C/C=C\CN(S(=O)(=O)c3ccccc3Br)CC2)cc1,12,0,-16,3
CCOC(=O)c1c(C)oc2ccc(NS(=O)(=O)c3cccs3)cc12,-1,·,-30*,0
COc1cccc(-c2csc(N3CCN(C(=O)Nc4ccccc4Cl)CC3)n2)c1,-22,·,-19,-19
COc1cccc(C(=O)Nc2ccc3c(c2)OC[C@H](C)N(CC2CC2)C[C@H](C)[C@@H](OC)CN(C)C3=O)c1,·,·,-3,·
C[C@@H]1CN([C@H](C)CO)S(=O)(=O)c2ccc(C#CCN(C)C)cc2O[C@H]1CN(C)Cc1ccncc1,6,0,-4,18
O=C(Nc1ccc(-n2ccc(C(F)(F)F)n2)cc1)Nc1cccc(Cl)c1,-53,1,-51*,-31
O=C(N/N=C/c1c[nH]c2ccc(Br)cc12)C1CC1,7,4,-34*,10
C/C=C/c1ccc([C@H]2[C@@H](CO)N(C(=O)c3cnccn3)C23CN(C(=O)C2CC2)C3)cc1,-7,0,-1,-2
O=C(C[C@H]1C[C@@H]2c3cc(NC(=O)CC4CC4)ccc3O[C@@H]2[C@H](CO)O1)NCCc1ccccc1,0,0,0,-1
C=CCNC(=O)c1ccccc1NC(=O)c1ccc(Cl)c(S(=O)(=O)Nc2ccccc2)c1,·,·,-36*,-1
Cc1ccc(NC(=O)c2cc(C)n(-c3ccccc3)c2C)cc1,69*,·,-18,·
Cc1ccccc1CSCC(=O)Nc1ccccc1Br,-7,0,-23*,-37
